In the library only some 1.6% were active in any assay of this set; here they are far more common.
Neddyl block = cullin neddylation inhibition | TR-FRET cullin neddylation, biochemical | 0.58% of 360,000 active | calls only at 25 µM | P61081+Q13564; in the data active = inhibition above about 36%
proCasp7 act = counter-screen: procaspase-7 (human) activation; recombinant procaspase-7, Ac-DEVD-pNA absorbance 405 nm; D23A/D198A/D206A triple mutant, cannot self-cleave; scale: DMSO 0, 5 µM enzyme 100; activation, % at 8.5 µM; 0.093% of 330,000 active;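 active = percent activation above the screen-wide mean plus 3 SD, cut at about 25% in these data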
Target sequence (P55210 whole entry D23A/D198A/D206A): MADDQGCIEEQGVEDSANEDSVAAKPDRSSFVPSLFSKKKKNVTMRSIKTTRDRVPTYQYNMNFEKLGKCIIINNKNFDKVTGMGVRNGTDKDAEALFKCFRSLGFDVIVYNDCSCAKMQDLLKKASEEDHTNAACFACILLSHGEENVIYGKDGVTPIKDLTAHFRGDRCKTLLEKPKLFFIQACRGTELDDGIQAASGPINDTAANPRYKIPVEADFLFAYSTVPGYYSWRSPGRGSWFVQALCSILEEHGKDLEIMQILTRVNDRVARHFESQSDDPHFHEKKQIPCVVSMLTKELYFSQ
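Test system: Procaspase-7 triple mutant (PC-7 D3A). Also added: Ac-DEVD-pNA substrate, 400 µM as added. Schedule: 1 h enzyme–compound preincubation and 2 h substrate reaction, both 25 °C. Signal: p-Nitroaniline absorbance at 405 nm, read at 0 and 120 min. Control set: low DMSO alone, high DMSO plus 5 µM PC-7.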
procasp3 activ = procaspase-3 (human) activation | AID 463141 | activation, % at 8.5 µM | 0.11% of 330,000 active | recombinant procaspase-3 D3A, Ac-DEVD-pNA absorbance 405 nm;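 active = activation above the mean of all tested compounds plus 3 SD, cut at about 21% in these data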;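 note: 0% = DMSO alone and 100% = DMSO wells spiked with extra 5 µM PC-3 D3A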
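assay system = Procaspase-3 D3A mutant | signal = absorbance at 405 nm, 0 and 120 min | times = 1 h preincubation plus 2 h reaction at 25 °C | repeats = single replicate | read-out = % activation between DMSO and enzyme-spiked controls | medium = Zinc-free HEPES saline buffer with Triton X-100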
KLK7 zymogen act = activators of human kallikrein-7 zymogen; activation, % at 7 µM; AID 652039; purified proKLK7, EDANS-DABCYL substrate fluorescence; 100% is mature enzyme control, 0% vehicle; 0.9% of 370,000 active;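 active = activation above the mean of all tested compounds plus 3 SD, computed per campaign excluding outliers beyond control limits, cut at about 13% in these data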
Target sequence (P49862 whole entry, looked up): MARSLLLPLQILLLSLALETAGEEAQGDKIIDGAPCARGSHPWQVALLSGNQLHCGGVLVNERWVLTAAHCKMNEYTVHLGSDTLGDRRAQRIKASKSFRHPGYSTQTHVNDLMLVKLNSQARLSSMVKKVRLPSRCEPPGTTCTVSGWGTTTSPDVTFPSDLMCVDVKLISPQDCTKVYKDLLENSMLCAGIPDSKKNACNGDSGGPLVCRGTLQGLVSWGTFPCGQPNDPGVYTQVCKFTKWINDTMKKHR
KLK7 act conf = confirmation of human kallikrein-7 zymogen activators. activation, % at 7 µM. 68% of 3,200 active. AID 686949. shares compounds with KLK7 zymogen act. purified proKLK7, EDANS-DABCYL substrate fluorescence; scaled: vehicle 0, mature enzyme 100;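 active = activation, as change over the incubation, above the mean of all tested compounds plus 3 SD, cut at about 13% in these data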
EDANS interfere = optically interferes with EDANS-DABCYL signal, flagging KLK7 hits. shares compounds with KLK7 zymogen act. activation, % at 7 µM. 80% of 3,200 active. EDANS-DABCYL substrate fluorescence interference, no enzyme, 4 h; solvent 0%, active enzyme control 100%. AID 686952;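 active = activation above the all-compound mean plus 3 SD, ignoring values outside control-based bounds, cut at about 4.8% in these data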;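 note: value is the 4 h activation minus the activation read at time zero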
K7 EDANS ctr = optically interferes with EDANS-DABCYL fluorescence, kallikrein-7 activator counter-screen. shares compounds with KLK7 zymogen act. EDANS-DABCYL peptide fluorescence interference, no enzyme. EC50, µM. 20% of 250 active;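 active = compounds that raise the fluorescence signal in this interference counterscreen, with EC50 at or below 10 µM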;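 note: intact quenched peptide substrate alone read at 355 nm excitation and 520 nm emission; signal is fluorescence gain from T0 to T4 after four hours at room temperature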
Starred values were filed as active, the others as inactive; i = inactive; . = no result given.

SMILES | Neddyl block | proCasp7 act | procasp3 activ | KLK7 zymogen act | KLK7 act conf | EDANS interfere | others
COc1cc(C2Nc3ccc4ccccc4c3C3=C2C(=O)CC(C)(C)C3)ccc1OC(C)C(=O)O (stereo not given) | . | 2 | 1 | 24* | 0 | 13*
O=c1oc2cc(O)ccc2cc1S(=O)(=O)c1ccccc1 | . | -23 | -24 | 38* | 73* | 67*
CCn1c(=O)c2cc(C(=O)NCCCOC)sc2c2ccccc21 | . | -3 | -3 | 15* | -11 | -14
CCN(CC)c1ccc2cc(S(=O)(=O)c3ccc(Cl)cc3)c(=O)oc2c1 | i | -34 | -25 | -1 | . | .
CC(C)(C)NC(=O)C(c1cc2ccccc2o1)n1c(-c2ccc(-c3ccccc3)cc2)nc2ccccc21 (stereo not given) | . | . | . | 25* | -73 | -39
Cc1c2c(n3c(nc4ccccc43)c1C#N)N(CCN(C)C)CC2 | . | -8 | -8 | 114* | -7 | -3
CCOC(=O)c1ccc(NC(=O)COC(=O)c2cccc(Oc3ccccc3)c2)cc1 | i | -1 | 3 | 0 | . | .
c1ccc(-c2ccc(-c3ccccn3)s2)nc1 | . | -7 | -9 | 15* | -19 | -7
COc1ccc(C(=O)/C=C/c2ccc(O)cc2)cc1 | i | -26 | -4 | 18* | 4 | 5.5*
Cc1ccc(Oc2ccccc2/C=C/C(=O)O)cc1 | i | -5 | -7 | 0 | . | .
COc1ccc(/C=C(/NC(=O)c2ccc(OC)c(OC)c2)C(=O)NCCCn2ccnc2)cc1 | i | -5 | 7 | 0 | . | .
COC(=O)C1=C(C)N(Cc2ccc(C(F)(F)F)cc2)C(=NCc2ccccc2)NC1c1cccc(Cl)c1 (stereo not given) | . | . | . | 0 | . | .
CCOC(=O)[C@@]12CCCC=C1N(CCc1ccc(Cl)cc1)C(=O)[C@H]2CC(=O)NCc1cccs1 | . | . | . | 0 | . | .
COCCCNc1oc(/C=C/c2ccccc2)nc1C#N | i | 2 | 4 | 44* | 57* | 61*
O=C(C[C@H]1C[C@H](C(=O)N2CCCCC2)[C@@]2(CCc3ccccc3)c3[nH]c4cc(-c5ccco5)ccc4c3CCN2C1=O)NCCN1CCOCC1 | . | -1 | 8 | 22* | 17* | 5.7* | K7 EDANS ctr=8.6*
Cc1ccc(O)c(C(=O)c2cnn(C(=O)Cc3csc(C)n3)c2)c1 | i | 15 | 7 | 20* | 54* | 53*
CCCN(CCC)CCCNC(=O)c1cc2c(=O)n(CC)c3ccccc3c2s1 | . | -1 | 4 | 19* | -8 | -12
COc1ccc(/C=C/C(=O)c2ccccc2)cc1COc1ccccc1F | i | 7 | 6 | 263* | -17 | 80*
c1cc(-c2nnc3n2N=C(c2ccc4c(c2)OCO4)CS3)ccn1 | . | . | . | 0 | . | .
COc1ccc2[nH]c3c(NCc4ccco4)ncnc3c2c1 | . | -9 | -12 | . | . | .
COC(=O)C1=C(C)N(Cc2ccccc2C(F)(F)F)C(=NCc2ccc(OC)cc2)NC1c1ccccc1C(F)(F)F (stereo not given) | . | . | . | 0 | . | .
CCOC(=O)[C@@]12CCCC3=C1N(CCC3)C(=O)[C@H]2CC(=O)NCCC(C)C | . | . | . | 0 | . | .
O=C(N/N=C/c1ccccc1)c1cccc2ccccc12 | i | 4 | -6 | 1 | . | .
CCN(CC)Cc1c(O)ccc2c(=O)c(-c3ccccc3OC)coc12 | . | 8 | 4 | 85* | 51* | 74*
O=C(O)CNS(=O)(=O)c1ccc2c3c(cccc13)C(=O)N2 | . | . | . | 60* | 73* | 73*
SMILES | Neddyl block | proCasp7 act | procasp3 activ | KLK7 zymogen act | KLK7 act conf | EDANS interfere | others
COC(=O)[C@]12C[C@H](CC(=O)NCCC(C)C)C(=O)N(Cc3ccc(Cl)cc3Cl)C1=C[C@H](C1CCCC1)O[C@@H]2C | . | . | . | 0 | . | .
CN(C)CCNc1oc(/C=C/c2ccccc2)nc1C#N | . | -4 | 6 | 98* | 66* | 69*
CCOC(=O)C1CCN(C(=O)/C=C/c2ccc3c(c2)OCO3)CC1 | i | 4 | 2 | 1 | . | .
COc1cc(NC(=O)c2cccs2)c(OC)cc1NC(=O)Nc1ccc(F)cc1 | i | . | . | 99* | 71* | 117*
C=CCOC(=O)N[C@H](c1ccc(-c2ccccc2)cc1)[C@H](C)/C=C/CC(=O)OC | . | . | . | 1 | . | .
Cc1cc(C)c2c(N)c(C(=O)c3ccc(Cl)cc3)sc2n1 | i | -18 | -12 | 0 | . | .
CCCN1C(=O)c2ccccc2NC1c1ccc(C)cc1 (stereo not given) | . | 1 | -3 | 14* | 10 | 7.3*
Nc1cc(C(=O)O)c(Oc2ccc(Cl)cc2Cl)cc1C(=O)O | . | 0 | -2 | 26* | 57* | 51*
CN1CCSc2ccc(C(=O)NCc3cccc(F)c3)cc21 | i | -2 | 1 | 49* | 51* | 1 | K7 EDANS ctr=>70
CCN(C(=O)c1cnc(OC)cc1C(F)(F)F)c1ccc(Cl)cc1Cl | i | 4 | 0 | 0 | . | .
O=C(C1CCCN(S(=O)(=O)c2ccc(Br)cc2)C1)N1CCN(Cc2ccccc2)CC1 (stereo not given) | i | -7 | -1 | 1 | . | .
COc1ccc(C[N+]2=C(N)NC3=C4CCCCC4n4c(=O)n(-c5ccccc5)c(=O)n4C3C2)c(OC)c1 (stereo not given) | . | . | . | 0 | . | .
O=C(Nc1cccc(-c2cn3ccccc3n2)c1)c1cnccn1 | i | 1 | -1 | 0 | . | .
Cc1cc2oc(=O)cc(CN3CCN(c4ccccc4)CC3)c2cc1Cl | i | . | . | 1 | . | .
COc1ccc(N2CCN(CC(=O)c3ccccc3)CC2)cc1 | i | 4 | -8 | 0 | . | .
c1csc(C2C3=C(Nc4ncnn42)c2ccccc2OC3)c1 (stereo not given) | . | 2 | 5 | 17* | 34* | 31*
CCOC(=O)c1sc(NC(=O)c2ccccc2)cc1C | . | 8 | 0 | 16* | -1 | -1
CCN=C1S/C(=C/c2ccc(-c3ccc(F)cc3)o2)C(=O)N1CC | i | -37 | -37 | 0 | . | .
O=C1/C(=C/c2cccc(F)c2)Oc2cc(O)ccc21 | . | 7 | -7 | 21* | 56* | 79*
COc1ccc(OC)c(/C=C/C(=O)N(C)CC(=O)Nc2cc(C)ccc2C)c1 | . | -3 | -5 | 21* | 1 | 8.4*
Oc1ccc(-c2nc3cnccn3c2Nc2ccc3c(c2)OCCO3)cc1 | i | 12 | -6 | 0 | . | .
Nc1ccc(-c2nc3cc(N)ccc3o2)cc1 | . | -3 | 10 | 55* | 65* | 75*
O=C(/C=C\c1ccccc1)Nc1nccs1 | i | 7 | 6 | 17* | 5 | 2

Assay outcomes (PubChem)
